This passage reports yeast fitness results from the RNAGym collection of RNA variant scans (doi:10.1126/science.aae0568).

Fewer inactive variants are shown than the library holds. Where only a bound is given, the exact number is not on record here.

To fix the notation:
B1: tRNA (parent)
chain: GUUCCGUUGGCGUAAUGGUAACGCGUCUCCCUCCUAAGGAGAAGACUGCGGGUUCGAGUCCCGUACGGAACG

Variants of B1 are the subject of the data set. Nature of the data set: yeast fitness relative to wild type (ratio to wild type); higher = fitter; tRNA-Arg(CCU), competitive growth, 37 C, YPD. Put shortly: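 The tRNA-Arg(CCU) gene variants were made by chemical synthesis with a 3% per-site mutation rate at 69 sites and inserted at the native genomic locus of Saccharomyces cerevisiae. After pooling, the strains were competed in YPD at 37°C for 24 hours in six parallel replicates. Gene amplicons from the start population and each end population were read by 100-nucleotide paired-end sequencing, and Darwinian fitness relative to wild type was taken from genotype frequency changes. Genotypes needed ≥ 100 starting reads, and estimates < 0.5 were set to 0.5.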
For the variant GUUCCGUUGGCGUAAUGGCAACGCGUCUCCCUCCUAAGGACAAGACUGCGGGUUCGAGUCCCGUACGGAACG [U19C G41C], the yeast fitness is 0.987. The same measure for GUUCCGUUCCCGUAAUGGUAACGCGUCUCCCUCCUAAGGAGAAGACAGCGGGUUCGAGUCCCGUACGGAACG [G9C G10C U47A]: at most 0.5; for GUUUCGUAGGCGUAAUGGUGACGAGUCUCCCUCCUAAGGAGAAGACUGCGGGUUCGAGUCCCGUACGGAACG [C4U U8A A20G C24A]: at most 0.5.

As for GUUCCGUUGACGUAAUAGUAACGCGUCCCCGUCCUAAGGAGAAGACUGCGGGUUCGAGUCCCGUACCGAACG [G10A G17A U28C C31G G67C], the yeast fitness is at most 0.5. The same measure for GUUCCGUUGAUGUAAUGGUAACGCGUCUACCUCAUAAGGAGAAAACUGCGGGUUCGAGUCCCGUAGGGAACG [G10A C11U C29A C34A G44A C66G]: 0.545; for GUUCCGUUGGCGUAAUGGUAACGCGUCUCCCUUCUAAGGAGAUGACUGGCGGUUCGAGUGCCGUACGGAACG [C33U A43U C49G G50C C60G]: at most 0.5; for GGUCCGUUGGCGUAAUGGUAACGCGUUUCCCUCCUGAGGAGAAGACUGCGGGUUCGAGUCCAGUACGGAACG [U2G C27U A36G C62A]: at most 0.5. Take GUUGCGUUGGCGUGAUGGUAACGCGUCUCCCUCCUAAAGAGAAGACUGCGGGUUCCAGUCCCGUACGGAGCG [C4G A14G G38A G56C A70G]: the yeast fitness was at most 0.5. For the variant GUUCCGUUGGCGUAAUGGUAACGCGUCUCCGUCCUAAGGAGAAGGCUGCGGGUCCUAGUCCCGUACGGAACG [C31G A45G U54C G56U], the yeast fitness was at most 0.5.

GUUCCGUUGGCGUAAUGGUAACGCGUCUCCCUCCUAAGGAGAAGACUGCGGGUUCGAGUCUCGUGCGGAACG [C61U A65G]: the yeast fitness stood at 1.07. For the variant GUUCCGUUGGCGUAAUGGUAUCGCGUCUCCCUCCUAACGAGAACACUGCGGGUUCGAGUCCAGUACGGAACG [A21U G38C G44C C62A], the yeast fitness is at most 0.5. With GUUCCGUUGGCGUAAGGGUAACGCGUCUCCCUCCUAAGGAGAAGACUGCGCGUUCGAGUCCCGUCCGGAACG [U16G G51C A65C], the yeast fitness was 0.635. The same measure for GAUCCGUUAGCGUAAUGGUCACGUGUCUCCCUCCUAAGGAGAAGACUGCGGGUUCGAGUCCCGUACGGAACG [U2A G9A A20C C24U]: at most 0.5; for GUUCCGUUGGCGUAAUGGUAACGGGUCUCUCUCCUAAGGAGAAGAAUGCGGGUUCGAGUCCCGUACGGAACG [C24G C30U C46A]: 0.616.

For GUUCCGUCGGCGUAAUGGUAACGCGUCUCGGUCCUAAGGAGAAGACUGCGGGUUCGAGUCCCGUAUGGAACG [U8C C30G C31G C66U], the yeast fitness was at most 0.5. Under GUUCCCUUGGCGUAAUGGCAACGCGUCUCCCUCCUAACGAGAACAAUGCGGGUUCGAGUCCCGUACGGAACG [G6C U19C G38C G44C C46A] stands at most 0.5.

Consider GUUCCGUUGGCGUAAUGGUAACGCGUGUCCCUCAUAAGGAGAAGACUGCGGGUUCGAGUCUCGUACGGAACG [C27G C34A C61U], for which the yeast fitness is at most 0.5. Under GUUCCGUUGGCGUAAUCGUAACGCGUCUCCCACCUAAGGAGAAGAAUGCGGGUUCGAGUCCCGUACGGAACG [G17C U32A C46A] stands 0.582. The same measure for GUUCCGUUGGUCUAAUGGUAACGCGCCUCCCUCCUAAGGUGAAGACUGCGGGUUCGUGUCCCGUACGGAACG [C11U G12C U26C A40U A57U]: 0.612; for GUUCCGUUGGCGUAAUGGUACCGCGUCGCCCUCCUAAGGAGACGACUGCGGCUUCGAGUCCCGUACGGAACG [A21C U28G A43C G52C]: at most 0.5.

With GUUCCGUUGCCGUAAUGGUAACGCGUCUCCCUCCUAAGGAGAAGACUGCGGGUUUAAGUCCCGUACGGAACG [G10C C55U G56A], the yeast fitness was at most 0.5. Under GUUCCGUUGGCGUAAUGGUAACGCGUCUUCAUCCUAAGGAGAAGACUGCGGGUUCGAGUCCCGUAGUGAACG [C29U C31A C66G G67U] stands at most 0.5; under GUUCAGUUGGCGUAAUGGUUACGCGUCUCCGUCCUAAGGAGAAGACUGCGGGUUCGAGUCCCGUACGGAACG [C5A A20U C31G], 0.585.

For GUUCCGUUGGCGUAAUGGUAACGCGUCUCCCUGCUAAGGAGAAGACUGCGGGUUCGAGUACCGUAGGGAACG [C33G C60A C66G], the yeast fitness was at most 0.5. As for GUUCCAUUGGCGUAAUGGUAACGCGUCUCCCUCCUAAGGACAAGACUGCGGGUUCGAGUCCCGUACGGAACG [G6A G41C], the yeast fitness stood at 0.863. Under GUUACGUUGGCGUAAUGGUAACGCGUCUCCCUCCUAAGGAGAAGACUGCGGGUUCGAAUCCCGUACGGAACG [C4A G58A] stands 0.878. As for GUUCCGUUGGCGUAAUGGUAACGCGACUCCCUCCUAAGGAGAAGAAUGCGGGUUCGAGUCCGGUACGGAACG [U26A C46A C62G], the yeast fitness came to 0.797. Under GUUCCGAAGGCGUAAUGGUAACGCAUCUCCCUCCUAAGGCGAAGACUGCGGGUUCGAGUUCCGUACGGAACG [U7A U8A G25A A40C C60U] stands at most 0.5. The same measure for GUUCGGUCGGAGUAAUGGUAACGCGCCUCCCUCCCAAGGAGAAGACUGCCGAUUCGAGUCCCGUACGGAACG [C5G U8C C11A U26C U35C G50C G52A]: 0.634.

As for GUUCCGUUGGCCUAAUGGUAACGCGUCUCCCUCCUACGGUGAAGAUUGCGGGUUCGAGUCCCAUACGGAACG [G12C A37C A40U C46U G63A], the yeast fitness was at most 0.5. Under GUUCCGUUGGCGCAAUGGUAAUGCGUCUCCCUCCUAACGAGAAGACUGCGAGUUCGCGUCCCGUACGGAACG [U13C C22U G38C G51A A57C] stands at most 0.5. Take GUUCGGUUGGCGUAAUGGUAACGCGUCUCCCUCCUAAGGAGAAGACUGCGGGUUCGAGUCCUGUACGGAACG [C5G C62U]: the yeast fitness amounted to 0.79. The same measure for GUUUCGUAGGCGCAAUGGUAACGCGUCUCCCUCCUAAGGAGAAGACUGCGGGUUCGCGUCCCGUACGGAACG [C4U U8A U13C A57C]: at most 0.5; for GUUCCGUUGGCGUAAUGGUAACGCGUCUCCGUCCUAUGGAGUAGACUGCGGGUUCGAGUCCCGUCCGGAACG [C31G A37U A42U A65C]: at most 0.5; for GUUCCGUUGGCGUAAUGGUAACGCGUCACCCUCCUAAGGAGAAGACUGCGGGUUCCAGUCCCGUACGGAACG [U28A G56C]: at most 0.5. Under GUUCCGUUGGCGUAAUGGUAACGCGUCUGCCUCCUAAGGAGAAGAUUGCGGGUUCAAGUCCCGUACGGAACG [C29G C46U G56A] stands at most 0.5. As for GUUCCGUUGGCGUUAUGGUAACGGGUCUCCCUCCUAAGGAGAAGACUGCGGGUUCGAGUCCCGUACGGAACG [A14U C24G], the yeast fitness turned out to be 0.657.

As for GUUCCGUUGGCGUAAUGGUAAGGCGUCUCCCUCCUAAGGAGAAGACUGCGGGUUCGAUUCCCGUACGGAACG [C22G G58U], the yeast fitness came out at 1.05.
